Among the data in PubChem BioAssay AID2692 (The Scripps Research Institute Molecular Screening Center, 2010) are current density values, retold here.

Molecules are shown by their SMILES. Activity calls are given as the source filed them. How the calls were made is not given here.

The assay deals with transient receptor potential cation channel subfamily N member 1 (TRPN1/NompC), zebrafish. The experiment in a line: zebrafish TRPN1 channel activation, late-stage follow-up, selectivity assay for TRPML3 selective agonist project, whole-cell patch clamp, HEK293 (AID 2692). Particulars: at 10 µM. A digest of the protocol:
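Buffer or medium: NaCl bath pH 7.4 plus 2-APB, CsCl/BAPTA pipette pH 7.2; Test system: HEK293 cells expressing the TRPN1 ion channel; Technique: whole-cell patch clamp, 20 mV steps −200 to +100 mV; Timing: 10 ms steps, holding potential +10 mV; Dosing: compound at 10 µM only.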
(The patch-clamp technique gives a direct electrical read-out from membranes.)
With `CCOc1ccc(S(=O)(=O)N2CCCCCC2)c2ccccc12`, the current density at -80 mV was -0.003 nA/pF (inactive).
On to `CC1CCN(S(=O)(=O)c2ccc(C(C)C)cc2)CC1`, for which the current density at -80 mV was -0.003 nA/pF (inactive).
Consider `Cc1ccc(S(=O)(=O)n2nccc2-c2c(-c3ccc(Cl)cc3)noc2C)cc1`, for which the current density at -80 mV is -0.004 nA/pF (inactive).
